Test results published in ChEMBL document CHEMBL3352366, “Synthesis and biological evaluation of 2,3-dihydroimidazo[1,2-a]benzimidazole derivatives against Leishmania donovani and Trypanosoma cruzi” (Eur J Med Chem, 2014).
Calls of active or inactive are those of the source. No cut-off for these calls is given here.

Columns and labels:
[1] = Cytotoxicity against human U2OS cells infected with intracellular Trypanosoma cruzi; assay type: cell-based
Procedure, shortened: (§1)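 U2OS cytotoxicity was measured in the same 48 h T. cruzi infection assay by counting host cell numbers in the DRAQ5-stained confocal images to give CC₅₀. SI was calculated from EC₅₀ and CC₅₀.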

[2] = Selectivity index, ratio of IC50 for human THP1 cells to IC50 for intracellular amastigote stage of Leishmania donovani MHOM/ET/67/HU3; assay type: toxicity, cell-based, THP-1; conditions: read-out: Selectivity Index
Procedure, shortened: (§2)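 Host THP-1 cytotoxicity was taken from the same intracellular amastigote images (PMA-differentiated, infected, 3-day compound exposure) by counting cell numbers normalized to 1 % DMSO. CC₅₀ is the average of duplicates; SI was calculated from EC₅₀ and CC₅₀.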

Leishmania donovani [3] = assay: Antileishmanial activity against intracellular amastigote stage of Leishmania donovani MHOM/ET/67/HU3 infected in human THP1 cells after 3 days by confocal microscopy; assay type: functional, organism-based; conditions: MHOM/ET/67/HU3, THP-1, 72 h
Leishmania donovani [4] = assay: Antileishmanial activity against extracellular promastigote stage of Leishmania donovani MHOM/ET/67/HU3 incubated for 28 hrs followed by additional 20 hrs incubation
Trypanosoma cruzi = assay: Antitrypanosomal activity against intracellular Trypanosoma cruzi infected in human U2OS cells after 48 hrs by confocal microscopy; assay type: functional, organism-based
Procedure, shortened: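 T. cruzi tissue-culture trypomastigotes were raised in LLC-MK2 cells. U2OS cells and parasites were mixed, dispensed onto compound plates and incubated 48 h at 37 °C, 5 % CO₂. Cells were fixed with 4 % paraformaldehyde, DRAQ5-stained and imaged by confocal microscopy to count parasites and infection ratio. Controls: benznidazole 400 µM and 1 % DMSO. EC₅₀ derived from infection ratio normalized to the controls.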

[5] = Cytotoxicity against human THP1 cells infected with intracellular amastigote stage of Leishmania donovani MHOM/ET/67/HU3; assay type: cell-based, THP-1; procedure, shortened: as §2
[6] = Selectivity index, ratio of IC50 for human U2OS cells to IC50 for intracellular Trypanosoma cruzi; assay type: toxicity, cell-based; conditions: U2OS cells versus intracellular Trypanosoma cruzi, read-out: Selectivity Index; procedure, shortened: as §1
Leishmania donovani [7] = assay: Antileishmanial activity against intracellular amastigote stage of Leishmania donovani MHOM/ET/67/HU3 infected in human THP1 cells assessed as reduction in parasite count at 12.5 uM after 3 days by confocal microscopy; assay type: functional, organism-based; conditions: THP-1

SMILES | CC50 [1] [µM] | selectivity ratio [2] | EC50 (Leishmania donovani [3]) [µM] | EC50 (Leishmania donovani [4]) [µM] | EC50 (Trypanosoma cruzi) [µM] | CC50 [5] [µM] | selectivity ratio [6] | growth inhibition (GI) (Leishmania donovani [7])
CC(C)(C)c1ccc(CN2C3=NCCN3c3cc(Cl)ccc32)cc1 | 44.6 | 1.71 | 7.33 | 2.22 | 6.21 | 12.5 |  | 
FC(F)(F)Oc1ccc(-c2ccc(CN3C4=NCCN4c4ccccc43)cc2)cc1 | > 50 | 2.11 | 5.2 | 1.53 | > 50 | 11 |  | 
FC(F)(F)Oc1ccc(CN2C3=NCCN3c3ccccc32)cc1 |  |  | > 50 |  |  | > 50 |  | 
CC(C)(C)c1ccc(CN2C3=NCCCN3c3ccccc32)cc1 | > 50 | > 3.98 | 12.5 | 2.73 | 3.09 | > 50 | > 16.2 | 
c1ccc2c(c1)N1CCN=C1N2Cc1ccc(C2CCCCC2)cc1 | 6.1 | 4.19 | 5.4 | 1.71 | 1.6 | 22.8 | 3.81 | 
Cc1ccc(-c2ccc(CN3C4=NCCN4c4ccccc43)cc2)cc1 | 10.3 | 1.52 | 17.8 | 1.75 | 7.45 | 27.1 | 1.38 | 
CC(C)(C)c1ccc(OCCN2C3=NCCN3c3ccccc32)cc1 | 37.9 | 1.21 | 27.4 |  | 8.7 | 33.1 | 4.36 | 
CC(C)(C)c1cccc(CN2C3=NCCN3c3ccccc32)c1 | 34.6 | > 2.21 | 22.6 | 4.98 | 12.5 | > 50 | 2.77 | 
Fc1ccc(F)c(-c2ccc(CN3C4=NCCN4c4ccccc43)cc2)c1 | 9.61 | > 1.54 | 32.5 | 9.22 | 4.49 | > 50 | 2.14 | 
CCc1ccc(CN2C3=NCCN3c3ccccc32)cc1 | > 50 | > 1.19 | 42 |  | 33.7 | > 50 | > 1.48 | 
CS(=O)(=O)c1ccc(CN2C3=NCCN3c3ccccc32)cc1 |  |  | > 50 |  |  | > 50 |  | 
c1ccc(-c2ccc(CN3C4=NCCN4c4ccccc43)cc2)cc1 | 18.8 | 7.5 | 5.29 | 1.48 | 2.1 | 39.7 | 8.95 | 
FC(F)(F)c1ccc(-c2ccc(CN3C4=NCCN4c4ccccc43)cc2)cc1 | > 50 | 2.91 | 10.3 | 3.11 | > 50 | 30 |  | 
COc1ccc(-c2ccc(CN3C4=NCCN4c4ccccc43)cc2)cc1 | > 50 | 2.25 | 10.2 | 2.34 | > 50 | 23 |  | 
N#Cc1ccc(CN2C3=NCCN3c3ccccc32)cc1 |  |  | > 50 |  |  | > 50 |  | 
CC(C)(C)c1ccc(CN2C3=NC(=O)CN3c3ccccc32)cc1 | > 50 |  | > 50 |  | > 50 | > 50 |  | 

SMILES | CC50 [1] [µM] | selectivity ratio [2] | EC50 (Leishmania donovani [3]) [µM] | EC50 (Leishmania donovani [4]) [µM] | EC50 (Trypanosoma cruzi) [µM] | CC50 [5] [µM] | selectivity ratio [6] | growth inhibition (GI) (Leishmania donovani [7])
Cc1ccc2c(c1)N1CCN=C1N2Cc1ccc(C(C)(C)C)cc1 | > 50 | 2.55 | 11 | 1.8 | 19.6 | 28.1 | > 2.28 | 
Cc1cc2c(cc1C)N(Cc1ccc(C(C)(C)C)cc1)C1=NCCN12 | > 50 |  | > 50 |  | > 50 | > 50 |  | 
C[C@@H]1[C@H](O)[C@@H](C)/C=C/C=C/C=C/C=C/C=C/C=C/C=C/[C@H](O[C@@H]2O[C@H](C)[C@@H](O)[C@H](N)[C@@H]2O)C[C@@H]2O[C@](O)(C[C@@H](O)C[C@@H](O)[C@H](O)CC[C@@H](O)C[C@@H](O)CC(=O)O[C@H]1C)C[C@H](O)[C@H]2C(=O)O [AMPHOTERICIN B] |  | 30.2 |  | 0.22 |  |  |  | Active
FC(F)(F)c1ccc(CN2C3=NCCN3c3ccccc32)cc1 | > 50 |  | > 50 |  | 13.4 | > 50 | > 3.75 | 
CC(C)(C)c1ccc(C(=O)CN2C3=NCCN3c3ccccc32)cc1 | > 50 | > 1.27 | 39.4 |  | 36 | > 50 | > 1.39 | 
c1ccc(Oc2ccc(CN3C4=NCCN4c4ccccc43)cc2)cc1 | 20 | 3.82 | 12.5 | 2.01 | 38.7 | 48 | 0.52 | 
CCCCCCCCCCCCCCCCOP(=O)([O-])OCC[N+](C)(C)C [MILTEFOSINE] |  | 3.91 | 4.83 | 11.1 |  | 18.9 |  | Active
Cc1cc(C)cc(CN2C3=NCCN3c3ccccc32)c1 | > 50 |  | > 50 |  | > 50 | > 50 |  | 
Clc1ccc(-c2ccc(CN3C4=NCCN4c4ccccc43)cc2)cc1 | 9.36 | 1.46 | 13.7 |  | 5.56 | 20 | 1.7 | 
CC(C)(C)c1ccc(CN2C3=NCCN3c3cc(F)ccc32)cc1 | 50 | > 3.57 | 14 | 1.26 | 8.24 | > 50 | 6.07 | 
c1ccc(CN2C3=NCCN3c3ccccc32)cc1 |  |  | > 50 |  |  | > 50 |  | 
Fc1ccc(CN2C3=NCCN3c3ccccc32)cc1 | > 50 |  | > 50 |  | > 50 | > 50 |  | 
c1ccc(CN2C3=NCCN3c3ccccc32)nc1 | > 50 |  | > 50 |  | > 50 | > 50 |  | 
CC(C)c1ccc(CN2C3=NCCN3c3ccccc32)cc1 | > 50 |  | > 50 |  | > 50 | > 50 |  | inactive
CC(C)(C)c1ccc(CCN2C3=NCCN3c3ccccc32)cc1 | 21 | > 1.98 | 25.3 | 20.8 | 12.7 | > 50 | 1.65 | 
Fc1ccc(-c2ccc(CN3C4=NCCN4c4ccccc43)cc2)cc1 | > 50 | 3.94 | 8.88 | 1.49 | 8.89 | 35 | > 5.62 | 
